The target of series [1] is T1, Muscarinic acetylcholine receptor M2 (Homo sapiens) (UniProt P08172).
T1 sequence (whole entry): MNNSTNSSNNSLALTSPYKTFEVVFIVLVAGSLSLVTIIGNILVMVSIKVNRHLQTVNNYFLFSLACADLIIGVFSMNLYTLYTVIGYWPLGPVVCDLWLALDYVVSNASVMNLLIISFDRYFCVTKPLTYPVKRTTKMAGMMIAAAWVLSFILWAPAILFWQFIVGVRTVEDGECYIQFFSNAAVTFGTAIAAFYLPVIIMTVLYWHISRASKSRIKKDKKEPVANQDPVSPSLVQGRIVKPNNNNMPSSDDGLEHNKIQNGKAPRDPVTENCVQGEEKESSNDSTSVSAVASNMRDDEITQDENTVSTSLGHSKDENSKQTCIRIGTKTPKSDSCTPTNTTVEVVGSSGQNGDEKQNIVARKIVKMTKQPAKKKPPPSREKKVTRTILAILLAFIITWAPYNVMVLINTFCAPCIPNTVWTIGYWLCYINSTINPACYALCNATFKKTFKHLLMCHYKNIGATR
Nature of the series: Displacement of [3H]QNB from M2 receptor at 10 uM.

Series [2] addresses D(2) dopamine receptor (Homo sapiens) (UniProt P14416). The series can be described thus: Displacement of [3H]N-methylspiperone from D2 at 10 uM.
The target in series [3] is T2, Neuronal acetylcholine receptor; alpha4/beta2 (Homo sapiens, UniProt P17787+P43681). Nature of the series: Partial agonist activity at human high sensitive alpha4beta2 nAChR expressed in SH-EP1 cells assessed as 86Rb+ ion efflux by flip-plate technique relative to sazetidine-A. It is filed as functional, cell-based. The gist of the method:
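86Rb+ ion flux in SH-EP1 cells stably transfected with separate human α4 and β2 subunit cDNAs, expressing a mixture of high- and low-sensitivity α4β2 nAChRs. Cells kept at low passage (1−26). Efficacy at the HS form extrapolated relative to a reference agonist defined as a 100% full agonist.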

The species entered for a further series is Rattus norvegicus. Nature of the series: Selectivity ratio of Ki for rat alpha3beta4 to Ki for rat alpha4beta2. The gist of the method:
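Ki values from [3H]epibatidine competition binding at heterologously expressed rat nAChR subtypes, using the PDSP protocol; selectivity taken as the α3β4/α4β2 Ki ratio.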

Series [4] concerns the target Beta-3 adrenergic receptor (Homo sapiens) (UniProt P13945). Nature of the series: Displacement of [125I]Iodopindolol from beta3 adrenergic receptor at 10 uM. For orientation: In a radioligand displacement assay an active substance lowers the binding of a labelled ligand.
The nature of series [5]: Metabolic stability in human liver microsomes assessed as compound remaining at 1 uM after 1 hr. It is filed as ADME, Microsome. The note with it: read-out: Stability. The essentials:
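Compound at 1 μM incubated for 1 h with human or mouse liver microsomes; percent of parent remaining unchanged.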
(Liver microsomes are vesicles of endoplasmic reticulum, rich in cytochrome P450 enzymes.)

A further series addresses Cytochrome P450 2C19 (Homo sapiens, UniProt P33261). The series can be described thus: Inhibition of CYP2C19 up to 10 uM. It is filed as ADME. The gist of the method:
(§1)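 Percent inhibition of CYP isoforms (CYP1A, CYP2C9, CYP2C19, CYP2D6, CYP3A; CYP1A2 reported) with test compound at concentrations up to 10 μM.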

The next series addresses Cytochrome P450 2C9 (Homo sapiens, UniProt P11712). The series can be described thus: Inhibition of CYP2C9 up to 10 uM. It is filed as ADME. The essentials: as §1
The target of series [6] is D(1A) dopamine receptor (Homo sapiens) (UniProt P21728). The series can be described thus: Displacement of [3H][…] from D1 at 10 uM.
Series [7] addresses D(3) dopamine receptor (Homo sapiens) (UniProt P35462). The series can be described thus: Displacement of [3H]N-methylspiperone from D3 at 10 uM.
The target of series [8] is Beta-1 adrenergic receptor (Homo sapiens) (UniProt P08588). Nature of the series: Displacement of [125I]Iodopindolol from beta1 adrenergic receptor at 10 uM.
Series [9] addresses Acetylcholine receptor; alpha1/beta1/delta/gamma (Homo sapiens) (UniProt P02708+P07510+P11230+Q07001). The series can be described thus: Agonist activity at human alpha1beta1gammadelta nAChR expressed in TE671/RD cells at 10 uM by 86Rb+ flux assay. It is filed as functional, cell-based. The gist of the method: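 Human clonal TE671/RD cells endogenously express muscle-type α1*-nAChRs (α1, β1, γ, δ). Cells were kept at low passage (1−26 from frozen stocks). Function was read as 86Rb+ efflux, with agonist and antagonist modes tested up to 10 μM.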

The target of series [10] is T3, Alpha-1B adrenergic receptor (Homo sapiens) (UniProt P35368).
T3 sequence (whole entry): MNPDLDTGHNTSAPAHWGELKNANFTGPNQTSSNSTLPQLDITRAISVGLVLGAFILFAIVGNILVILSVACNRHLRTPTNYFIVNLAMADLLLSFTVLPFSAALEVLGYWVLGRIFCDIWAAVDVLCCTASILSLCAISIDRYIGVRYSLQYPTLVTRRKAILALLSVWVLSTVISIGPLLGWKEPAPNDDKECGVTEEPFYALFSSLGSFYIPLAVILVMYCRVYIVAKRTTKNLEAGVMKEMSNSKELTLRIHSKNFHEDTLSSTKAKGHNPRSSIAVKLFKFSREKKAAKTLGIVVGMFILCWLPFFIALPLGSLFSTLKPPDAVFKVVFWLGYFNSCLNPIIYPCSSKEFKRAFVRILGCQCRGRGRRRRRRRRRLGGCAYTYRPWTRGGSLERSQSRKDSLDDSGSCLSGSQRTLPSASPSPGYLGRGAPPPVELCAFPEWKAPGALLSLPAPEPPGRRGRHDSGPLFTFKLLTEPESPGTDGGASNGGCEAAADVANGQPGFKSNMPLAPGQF
Nature of the series: Displacement of [3H]Prazosin from alpha1B adrenergic receptor at 10 uM.

The target of another series is hERG (KCNH2) (Homo sapiens, UniProt Q12809). The series can be described thus: Inhibition of human ERG expressed in CHO cells at 10 uM by patch clamp electrophysiology assay. It is filed as cell-based. The following applies: CHO cells expressing human ERG. The gist of the method: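 Automated patch-clamp electrophysiology on hERG K+ channels in CHO cell lines; inhibition measured at three concentrations: 0.1, 1 and 10 μM.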
Background: Patch clamp records ionic current or voltage across a cell membrane.

The target of series [11] is Histamine H2 receptor (Homo sapiens) (UniProt P25021). The series can be described thus: Displacement of [3H]Tiotidine from H2 histamine receptor at 10 uM.
In series [12] the target is Neuronal acetylcholine receptor; alpha2/beta4 (Rattus norvegicus, UniProt P12389+P12392). Nature of the series: Displacement of [3H] epibatidine from rat alpha2beta4 nAChR by beta scintillation counting. It is filed as protein-complex assay.
Series [13] concerns the target Neuronal acetylcholine receptor; alpha2/beta2 (Rattus norvegicus, UniProt P12389+P12390). Nature of the series: Displacement of [3H] epibatidine from rat alpha2beta2 nAChR by beta scintillation counting. It is filed as protein-complex assay.
In series [14] the target is T2, Neuronal acetylcholine receptor; alpha4/beta2. The series can be described thus: Agonist activity at human alpha4beta2 nAChR expressed in SH-EP1 cells assessed as 86Rb+ ion efflux after 9.5 mins by flip-plate technique. It is filed as functional, cell-based. The essentials: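 SH-EP1 human epithelial cells stably transfected with separate human α4 and β2 subunit cDNAs express a mixed population of high-sensitivity (2:3 α4:β2) and low-sensitivity (3:2) α4β2-nAChRs. Cells were kept at low passage (1−26 from frozen stocks). Function was read as 86Rb+ ion flux.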

What is called inhibition is the drop in the measured response relative to a control, in per cent. The term Ki denotes a dissociation constant, usually derived from enzyme kinetics or from competition with a known ligand. Read a low Ki as a stronger hold on the target. Broadly, the EC50 is the concentration that produces a half-maximal response.

Each structure is given as a SMILES string. Active and inactive are the calls of the source.

hERG (KCNH2), sequence (Q12809 whole entry): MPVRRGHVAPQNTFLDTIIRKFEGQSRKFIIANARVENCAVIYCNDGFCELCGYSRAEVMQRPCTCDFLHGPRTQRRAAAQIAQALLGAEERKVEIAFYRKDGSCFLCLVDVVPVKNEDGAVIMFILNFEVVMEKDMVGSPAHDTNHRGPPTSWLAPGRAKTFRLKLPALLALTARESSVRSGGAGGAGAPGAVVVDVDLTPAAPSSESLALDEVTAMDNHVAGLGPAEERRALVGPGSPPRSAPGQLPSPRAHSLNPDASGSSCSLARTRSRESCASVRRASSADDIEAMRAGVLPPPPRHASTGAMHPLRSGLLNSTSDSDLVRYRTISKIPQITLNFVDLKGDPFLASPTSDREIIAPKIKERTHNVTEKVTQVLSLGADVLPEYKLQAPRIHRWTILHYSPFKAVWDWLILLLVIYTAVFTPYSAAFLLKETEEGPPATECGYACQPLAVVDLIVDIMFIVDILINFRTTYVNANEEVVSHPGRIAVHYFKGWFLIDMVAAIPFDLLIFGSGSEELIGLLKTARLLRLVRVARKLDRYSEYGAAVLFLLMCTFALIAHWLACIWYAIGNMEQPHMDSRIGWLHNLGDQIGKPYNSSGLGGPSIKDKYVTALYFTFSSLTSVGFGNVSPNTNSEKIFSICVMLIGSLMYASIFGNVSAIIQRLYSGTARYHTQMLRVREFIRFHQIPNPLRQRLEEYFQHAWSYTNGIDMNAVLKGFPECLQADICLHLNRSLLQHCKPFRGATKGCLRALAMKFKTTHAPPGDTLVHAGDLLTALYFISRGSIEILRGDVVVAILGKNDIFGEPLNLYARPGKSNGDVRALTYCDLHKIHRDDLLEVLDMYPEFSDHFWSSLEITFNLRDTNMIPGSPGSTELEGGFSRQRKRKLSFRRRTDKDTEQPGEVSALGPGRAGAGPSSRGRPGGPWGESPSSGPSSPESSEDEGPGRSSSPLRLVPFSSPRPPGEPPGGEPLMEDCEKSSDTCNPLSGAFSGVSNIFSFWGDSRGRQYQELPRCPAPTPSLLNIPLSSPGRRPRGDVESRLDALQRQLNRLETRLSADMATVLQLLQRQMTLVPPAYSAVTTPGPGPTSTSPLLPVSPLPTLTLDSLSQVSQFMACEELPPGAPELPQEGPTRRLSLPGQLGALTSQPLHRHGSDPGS
Cytochrome P450 2C19, sequence (P33261 whole entry, canonical isoform): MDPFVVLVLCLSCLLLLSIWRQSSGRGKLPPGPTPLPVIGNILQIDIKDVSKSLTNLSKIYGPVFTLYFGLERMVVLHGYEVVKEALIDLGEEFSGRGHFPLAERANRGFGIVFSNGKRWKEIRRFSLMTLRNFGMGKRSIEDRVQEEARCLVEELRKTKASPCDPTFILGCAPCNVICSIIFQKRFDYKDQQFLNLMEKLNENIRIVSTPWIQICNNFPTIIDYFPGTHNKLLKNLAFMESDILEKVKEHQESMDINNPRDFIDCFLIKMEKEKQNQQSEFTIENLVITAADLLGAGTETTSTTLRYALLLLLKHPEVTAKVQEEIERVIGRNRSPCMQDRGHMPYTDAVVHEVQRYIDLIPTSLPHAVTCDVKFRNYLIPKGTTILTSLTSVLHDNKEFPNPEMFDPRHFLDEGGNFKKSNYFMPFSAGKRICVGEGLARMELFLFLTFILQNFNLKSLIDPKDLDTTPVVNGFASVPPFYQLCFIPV
Neuronal acetylcholine receptor; alpha2/beta4, sequence (P12389 whole entry): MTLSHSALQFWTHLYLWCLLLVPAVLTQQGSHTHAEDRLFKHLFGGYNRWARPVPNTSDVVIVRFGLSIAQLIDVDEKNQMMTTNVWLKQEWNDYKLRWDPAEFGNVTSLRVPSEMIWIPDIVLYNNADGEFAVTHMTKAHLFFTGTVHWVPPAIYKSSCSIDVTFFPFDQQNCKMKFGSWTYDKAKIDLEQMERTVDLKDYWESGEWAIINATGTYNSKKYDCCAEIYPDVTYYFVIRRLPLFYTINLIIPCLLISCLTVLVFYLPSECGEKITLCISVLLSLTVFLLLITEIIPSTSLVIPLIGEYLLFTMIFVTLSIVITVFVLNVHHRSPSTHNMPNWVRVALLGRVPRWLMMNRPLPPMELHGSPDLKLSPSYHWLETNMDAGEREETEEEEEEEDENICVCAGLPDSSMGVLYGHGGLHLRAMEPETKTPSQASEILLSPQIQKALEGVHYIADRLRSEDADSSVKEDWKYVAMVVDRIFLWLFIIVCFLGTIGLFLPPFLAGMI
Neuronal acetylcholine receptor; alpha2/beta4, sequence (P12392 whole entry): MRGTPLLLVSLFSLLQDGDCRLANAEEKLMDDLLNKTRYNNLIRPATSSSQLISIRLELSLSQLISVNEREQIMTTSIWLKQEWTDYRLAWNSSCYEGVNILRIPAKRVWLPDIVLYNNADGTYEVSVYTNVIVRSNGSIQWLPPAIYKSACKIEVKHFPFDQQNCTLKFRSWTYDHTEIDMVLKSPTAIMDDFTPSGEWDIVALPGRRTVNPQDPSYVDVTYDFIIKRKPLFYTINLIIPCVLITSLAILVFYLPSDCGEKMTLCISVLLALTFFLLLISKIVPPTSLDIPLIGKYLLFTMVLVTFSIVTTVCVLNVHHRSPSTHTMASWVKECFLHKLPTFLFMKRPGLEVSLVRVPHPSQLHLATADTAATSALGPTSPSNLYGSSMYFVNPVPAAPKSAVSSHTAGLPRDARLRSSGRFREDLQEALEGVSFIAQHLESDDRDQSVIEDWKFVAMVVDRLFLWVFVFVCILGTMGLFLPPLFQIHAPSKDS
Neuronal acetylcholine receptor; alpha2/beta2, sequence (P12389 whole entry): as the sequence (P12389 whole entry) above
Neuronal acetylcholine receptor; alpha2/beta2, sequence (P12390 whole entry): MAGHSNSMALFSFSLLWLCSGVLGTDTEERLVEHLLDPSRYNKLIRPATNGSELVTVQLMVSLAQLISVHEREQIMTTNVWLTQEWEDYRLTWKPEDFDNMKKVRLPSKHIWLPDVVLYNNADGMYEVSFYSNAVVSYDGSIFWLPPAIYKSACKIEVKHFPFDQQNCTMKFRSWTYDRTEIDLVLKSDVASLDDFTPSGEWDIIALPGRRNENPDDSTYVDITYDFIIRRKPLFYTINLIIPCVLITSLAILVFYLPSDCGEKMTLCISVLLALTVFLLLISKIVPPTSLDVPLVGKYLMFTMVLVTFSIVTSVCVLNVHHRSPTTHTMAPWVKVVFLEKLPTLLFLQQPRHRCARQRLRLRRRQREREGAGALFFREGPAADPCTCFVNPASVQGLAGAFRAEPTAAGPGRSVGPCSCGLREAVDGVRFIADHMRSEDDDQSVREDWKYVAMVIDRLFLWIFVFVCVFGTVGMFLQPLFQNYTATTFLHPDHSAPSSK
T2 sequence (P17787 whole entry): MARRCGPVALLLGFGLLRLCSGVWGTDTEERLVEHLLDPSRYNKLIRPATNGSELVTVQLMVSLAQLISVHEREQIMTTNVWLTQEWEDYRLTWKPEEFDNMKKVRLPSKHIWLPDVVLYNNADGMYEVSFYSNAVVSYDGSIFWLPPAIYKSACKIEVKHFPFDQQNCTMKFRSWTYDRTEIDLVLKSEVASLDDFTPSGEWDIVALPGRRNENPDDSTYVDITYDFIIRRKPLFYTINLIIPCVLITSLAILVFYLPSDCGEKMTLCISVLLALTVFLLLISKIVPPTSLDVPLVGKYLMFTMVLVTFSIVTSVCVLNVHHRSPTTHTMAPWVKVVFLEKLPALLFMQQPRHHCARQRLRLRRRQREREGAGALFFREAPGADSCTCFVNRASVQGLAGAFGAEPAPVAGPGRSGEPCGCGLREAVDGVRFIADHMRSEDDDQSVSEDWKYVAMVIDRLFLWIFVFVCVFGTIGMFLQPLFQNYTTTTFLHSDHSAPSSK
T2 sequence (P43681 whole entry): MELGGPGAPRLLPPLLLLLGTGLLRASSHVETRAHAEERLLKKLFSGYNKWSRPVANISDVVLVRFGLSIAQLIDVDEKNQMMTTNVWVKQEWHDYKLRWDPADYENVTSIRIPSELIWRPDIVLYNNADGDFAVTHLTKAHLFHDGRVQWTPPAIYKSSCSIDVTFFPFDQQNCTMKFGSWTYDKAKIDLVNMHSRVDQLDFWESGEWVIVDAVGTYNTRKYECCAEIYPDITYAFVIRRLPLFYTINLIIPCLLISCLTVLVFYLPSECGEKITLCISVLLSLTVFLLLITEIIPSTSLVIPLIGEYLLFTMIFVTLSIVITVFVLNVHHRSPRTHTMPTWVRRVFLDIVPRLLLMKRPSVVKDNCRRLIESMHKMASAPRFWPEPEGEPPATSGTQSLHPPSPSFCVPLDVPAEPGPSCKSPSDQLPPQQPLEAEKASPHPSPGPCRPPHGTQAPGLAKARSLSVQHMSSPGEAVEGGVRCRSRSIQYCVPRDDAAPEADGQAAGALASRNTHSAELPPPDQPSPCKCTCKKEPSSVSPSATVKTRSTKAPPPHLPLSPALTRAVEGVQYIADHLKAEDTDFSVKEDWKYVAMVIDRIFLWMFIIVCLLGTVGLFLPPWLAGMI
Beta-1 adrenergic receptor (Homo sapiens), sequence (P08588 whole entry, looked up): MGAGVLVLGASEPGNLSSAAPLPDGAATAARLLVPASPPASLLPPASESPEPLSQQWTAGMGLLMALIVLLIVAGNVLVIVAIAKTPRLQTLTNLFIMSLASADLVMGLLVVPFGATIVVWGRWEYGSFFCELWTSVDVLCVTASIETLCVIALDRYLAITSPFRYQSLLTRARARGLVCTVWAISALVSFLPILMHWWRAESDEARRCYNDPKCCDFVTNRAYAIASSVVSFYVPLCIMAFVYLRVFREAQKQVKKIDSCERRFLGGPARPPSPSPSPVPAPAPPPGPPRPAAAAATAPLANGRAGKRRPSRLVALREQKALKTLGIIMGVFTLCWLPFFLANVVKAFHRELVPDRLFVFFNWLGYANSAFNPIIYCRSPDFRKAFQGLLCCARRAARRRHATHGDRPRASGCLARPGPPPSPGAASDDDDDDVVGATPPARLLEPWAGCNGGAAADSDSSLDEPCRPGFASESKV

`OCC[C@H]1C[C@@H]1c1cncc(OC[C@@H]2CCN2)c1`: the inhibition in series [1] is -8.4%; in [2], -7.4%; in [4] it was 24.3%; in series [6], 51.2%; in series [7], 66.2%; in [8], 45.8%. Moreover, the inhibition in [10] was -4.5%; in series [11], 18.4%. For the same molecule, the Efficacy in series [3] came to 92%. In addition, the Ratio Ki in the series listed under Rattus norvegicus worked out at 65200. For the same molecule, in series [5], the remaining at 1 h, 1 µM was 80%. The “inhibition (INH)” value against Cytochrome P450 2C19 and at Cytochrome P450 2C9 was “<= 25%” throughout. In series [9], the result was inactive. Moreover, the inhibition at 10 µM against hERG (KCNH2) turned out to be 19.1%. For the same molecule, the Ki is 249 nM in [12] and 0.1 nM in [13]. In addition, the EC50 in series [14] worked out at 10.2 nM.
As to `COCC[C@H]1C[C@@H]1c1cncc(OC[C@@H]2CCN2)c1`, the inhibition in series [1] is 0.5%; in [2] it was -1.8%; in series [4], 25.3%; in series [6], 90.3%; in series [7], 84.5%; in [8] it was 48.3%. For the same molecule, the inhibition turned out to be 8.6% in series [10] and 26.2% in series [11]. For the same molecule, in [3], the Efficacy was found to be 60%. Further, the Ratio Ki in the series filed under Rattus norvegicus was greater than 100000. In addition, in series [5], the remaining at 1 h, 1 µM amounted to 84%. Further, the “inhibition (INH)” value on Cytochrome P450 2C19 and against Cytochrome P450 2C9 was “<= 25%” in each case. Further, the result in series [9] was inactive. In addition, at hERG (KCNH2), the inhibition at 10 µM turned out to be 13.7%. Besides, the Ki in series [12] turned out to be 236 nM; in [13], 0.1 nM. The half-maximal effective concentration (EC50) in series [14] worked out at 17.5 nM.
Turning to `CNC(=O)OCC[C@H]1C[C@@H]1c1cncc(OC[C@@H]2CCN2)c1`, the inhibition in series [1] is -0.6%; in [2], 0.7%; in series [4] it was 10.6%; in series [6], 2.1%; in [7], 12.3%; in series [8], 18.2%. In addition, the inhibition was 14.1% in series [10] and 14.6% in [11]. Also, the Efficacy in [3] is 77%. In addition, in the series listed under Rattus norvegicus, the Ratio Ki is greater than 100000. Also, the remaining at 1 h, 1 µM in series [5] was determined as 98%. The “inhibition (INH)” value against Cytochrome P450 2C19 and against Cytochrome P450 2C9 was “<= 25%” each time. The outcome in [9] was inactive. Besides, the inhibition at 10 µM on hERG (KCNH2) was 16.6%. In addition, the Ki worked out at 1890 nM in [12] and 0.3 nM in series [13]. In addition, the EC50 in [14] was found to be 15.7 nM.

Values taken from ChEMBL document CHEMBL2021777 (J Med Chem, 2012).
